Experimental data as given in ChEMBL document CHEMBL4680083, “Identification of Tricyclic Agonists of Sphingosine-1-phosphate Receptor 1 (S1P) Employing Ligand-Based Drug Design” (J Med Chem, 2016).
Active and inactive are the calls of the source. No cut-off for these calls is given here.

How the values were obtained:
[1] = target: Voltage-gated inwardly rectifying potassium channel KCNH2 (Homo sapiens, UniProt Q12809); experiment: Inhibition of human ERG by patch clamp assay
[2] = target: T1, Sphingosine 1-phosphate receptor 1 (Homo sapiens, UniProt P21453); experiment: Agonist activity at human S1P1 assessed as stimulation of cAMP accumulation relative to control; format: functional; conditions: filed as agonist
T1 sequence (P21453 whole entry): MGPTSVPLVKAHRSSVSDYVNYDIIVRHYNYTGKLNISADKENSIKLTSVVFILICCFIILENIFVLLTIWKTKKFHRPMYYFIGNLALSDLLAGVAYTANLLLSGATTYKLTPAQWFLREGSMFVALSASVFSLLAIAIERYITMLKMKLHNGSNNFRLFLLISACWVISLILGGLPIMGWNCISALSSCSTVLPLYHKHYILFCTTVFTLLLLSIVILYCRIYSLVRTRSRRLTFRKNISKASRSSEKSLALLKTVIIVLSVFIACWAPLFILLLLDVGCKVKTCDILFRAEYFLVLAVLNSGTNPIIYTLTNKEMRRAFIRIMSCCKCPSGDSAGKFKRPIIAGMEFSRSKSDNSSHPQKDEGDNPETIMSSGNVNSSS

[3] = Cmax in mouse at 5 mg/kg, po or 2 mg/kg, iv; format: ADME, organism-based; design: dose 5 mg/kg; conditions: in vivo
[4] = tested on: Rattus norvegicus; experiment: Antiarthritic activity in Lewis rat model of Complete Freund's adjuvant-induced arthritis at 0.03 mg/kg, po QD administered for 21 days after CFA injection and measured weekly three times upto day 21 by water displacement plethysmometry; format: functional, organism-based; conditions: time 21.0 day
In short: (§1)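 Male Lewis rats, 200−225 g, n = 8 per group. Immunized at the tail base with 100 μL of 10 mg/mL ground Mycobacterium butyricum in incomplete Freund's adjuvant. Oral dosing once daily in PEG300 vehicle from the day of immunization for 21 days, at 0.03, 0.1 or 1.0 mg/kg. Dexamethasone 0.1 mg/kg PO QD as positive control. Paw volume by water displacement plethysmometry, day 7 to day 21.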

[5] = Tmax in mouse at 5 mg/kg, po or 2 mg/kg, iv; format: ADME, organism-based; conditions: in vivo
[6] = Cmax in cynomolgus monkey at 0.5 mg/kg, po or 0.5 mg/kg, iv; format: ADME, organism-based, Macaca fascicularis; design: dose 0.5 mg/kg; conditions: in vivo
[7] = organism: Homo sapiens; experiment: Inhibition of sodium channel (unknown origin) assessed as reduction in 1 and 4 Hz-induced channel current at 10 uM by patch clamp technique relative to control
[8] = tested on: Rattus norvegicus; experiment: Antiarthritic activity in Lewis rat model of Complete Freund's adjuvant-induced arthritis assessed as inhibition in paw swelling at 0.1 to 1 mg/kg, po qd administered for 21 days after CFA injection and measured weekly three times upto day 21 by water displacement plethysmometry; format: functional, organism-based; conditions: dose 0.1-1 mg/kg, time 21.0 day; in short: as §1
[9] = Oral bioavailability in cynomolgus monkey at 0.5 mg/kg; format: ADME, organism-based, Macaca fascicularis; conditions: in vivo
[10] = Metabolic stability in dog assessed as half-life; format: ADME, Canis lupus familiaris
[11] = Half-life in dog at 0.1 mg/kg, po or 0.1 mg/kg, iv; format: ADME, organism-based, Canis lupus familiaris; conditions: in vivo
[12] = target: Sphingosine 1-phosphate receptor 3 (Homo sapiens, UniProt Q99500); experiment: Agonist activity at human S1P3 expressed in CHO cell membranes assessed as stimulation of [35S]-GTPgamma-S binding measured after 45 mins by liquid scintillation counting method; design: species or system Cell membrane
Chain of Sphingosine 1-phosphate receptor 3 (Q99500 whole entry): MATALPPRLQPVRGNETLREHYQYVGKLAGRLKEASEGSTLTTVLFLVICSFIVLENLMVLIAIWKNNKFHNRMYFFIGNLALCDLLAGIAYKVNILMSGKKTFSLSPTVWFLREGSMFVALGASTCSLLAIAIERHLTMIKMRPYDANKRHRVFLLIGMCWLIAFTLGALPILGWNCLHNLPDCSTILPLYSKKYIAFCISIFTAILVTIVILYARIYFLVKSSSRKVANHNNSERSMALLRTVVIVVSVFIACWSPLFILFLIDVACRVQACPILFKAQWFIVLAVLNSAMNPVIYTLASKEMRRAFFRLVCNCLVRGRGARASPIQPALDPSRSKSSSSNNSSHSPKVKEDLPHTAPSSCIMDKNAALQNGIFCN

[13] = Volume of distribution at steady state in rat at 1 mg/kg, po or 1 mg/kg, iv; format: ADME, organism-based; conditions: in vivo, read-out: Vdss
[14] = target: Sphingosine 1-phosphate receptor 1 (Rattus norvegicus, UniProt P48303); experiment: Agonist activity at rat S1P1 expressed in CHO cell membranes assessed as stimulation of [35S]-GTPgamma-S binding measured after 45 mins by liquid scintillation counting method; design: species or system Cell membrane
Chain of Sphingosine 1-phosphate receptor 1 (Rattus norvegicus, UniProt P48303) (P48303 whole entry): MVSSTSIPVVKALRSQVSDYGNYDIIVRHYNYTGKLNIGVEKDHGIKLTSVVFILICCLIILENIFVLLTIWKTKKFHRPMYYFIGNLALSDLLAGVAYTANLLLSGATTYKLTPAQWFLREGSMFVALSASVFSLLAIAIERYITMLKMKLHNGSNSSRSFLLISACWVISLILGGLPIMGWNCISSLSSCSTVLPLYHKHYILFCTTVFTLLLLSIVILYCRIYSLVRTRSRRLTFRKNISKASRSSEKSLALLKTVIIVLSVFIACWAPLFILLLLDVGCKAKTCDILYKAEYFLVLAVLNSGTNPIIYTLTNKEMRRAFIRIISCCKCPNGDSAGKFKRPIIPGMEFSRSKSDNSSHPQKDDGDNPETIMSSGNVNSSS
In short: (§2)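 S1P1/CHO cell membranes at 3 μg protein/well with 3-fold compound dilutions. [35S]GTPγS 0.2 nM final, 45 min at room temperature. Filter-plate capture, water washes, scintillation counting. EC50 taken at 50% of each compound's own Ymax.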

[15] = Metabolic stability in rat assessed as half-life; format: ADME
[16] = Cmax in dog at 0.1 mg/kg, po or 0.1 mg/kg, iv; format: ADME, organism-based, Canis lupus familiaris; design: dose 0.1 mg/kg; conditions: in vivo
[17] = target: T1, Sphingosine 1-phosphate receptor 1; experiment: Binding affinity to human S1P1
[18] = Oral bioavailability in mouse at 5 mg/kg; format: ADME, organism-based; conditions: in vivo
[19] = Volume of distribution at steady state in dog at 0.1 mg/kg, po or 0.1 mg/kg, iv; format: ADME, organism-based, Canis lupus familiaris; conditions: in vivo, read-out: Vdss
[20] = Oral bioavailability in rat at 1 mg/kg; format: ADME, organism-based; conditions: in vivo
[21] = target: T1, Sphingosine 1-phosphate receptor 1; experiment: Agonist activity at human S1P1 expressed in CHO cell membranes assessed as stimulation of [35S]-GTPgamma-S binding measured after 45 mins by liquid scintillation counting method relative to control; conditions: Cell membrane, filed as agonist; in short: as §2
[22] = Volume of distribution at steady state in mouse at 5 mg/kg, po or 2 mg/kg, iv; format: ADME, organism-based; conditions: in vivo, read-out: Vdss
[23] = tested on: Rattus norvegicus; experiment: Reduction in circulating lymphocytes count in Lewis rat blood administered orally measured at 4 to 24 hrs by hematology analyzer based analysis; format: functional, organism-based
In short: (§3)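 Lewis rats were given an oral dose as a solution or suspension in PEG300, with controls receiving vehicle only. Blood was taken by retro-orbital bleeding under isoflurane at 4 and 24 h. Lymphocytes were counted on a hematology analyzer. Reduction is relative to the vehicle group, averaged over the animals in each group (n = 3−4).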

[24] = tested on: Rattus norvegicus; experiment: Reduction in circulating lymphocytes count in Lewis rat blood at 1 mg/kg, po measured at 4 hrs by hematology analyzer based analysis; format: functional; design: scale not given: the % may be the effect or the level left; in short: as §3
[25] = tested on: Rattus norvegicus; experiment: Reduction in circulating lymphocytes count in Lewis rat blood at 1 mg/kg, po measured at 24 hrs by hematology analyzer based analysis; format: functional; design: scale not given: the % may be the effect or the level left; in short: as §3
[26] = Tmax in dog at 0.1 mg/kg, po or 0.1 mg/kg, iv; format: ADME, organism-based, Canis lupus familiaris; conditions: in vivo
[27] = Clearance in cynomolgus monkey at 0.5 mg/kg, po or 0.5 mg/kg, iv; format: ADME, organism-based, Macaca fascicularis; conditions: in vivo
[28] = Protein binding in rat assessed as bound fraction; format: ADME; conditions: read-out: PB (converted)
[29] = AUC in mouse at 5 mg/kg, po; format: ADME, organism-based; design: dose 5 mg/kg; conditions: in vivo
[30] = target: Cytochrome P450 2C19 (Homo sapiens, UniProt P33261); experiment: Inhibition of CYP2C19 (unknown origin); format: ADME
Chain of Cytochrome P450 2C19 (P33261 whole entry): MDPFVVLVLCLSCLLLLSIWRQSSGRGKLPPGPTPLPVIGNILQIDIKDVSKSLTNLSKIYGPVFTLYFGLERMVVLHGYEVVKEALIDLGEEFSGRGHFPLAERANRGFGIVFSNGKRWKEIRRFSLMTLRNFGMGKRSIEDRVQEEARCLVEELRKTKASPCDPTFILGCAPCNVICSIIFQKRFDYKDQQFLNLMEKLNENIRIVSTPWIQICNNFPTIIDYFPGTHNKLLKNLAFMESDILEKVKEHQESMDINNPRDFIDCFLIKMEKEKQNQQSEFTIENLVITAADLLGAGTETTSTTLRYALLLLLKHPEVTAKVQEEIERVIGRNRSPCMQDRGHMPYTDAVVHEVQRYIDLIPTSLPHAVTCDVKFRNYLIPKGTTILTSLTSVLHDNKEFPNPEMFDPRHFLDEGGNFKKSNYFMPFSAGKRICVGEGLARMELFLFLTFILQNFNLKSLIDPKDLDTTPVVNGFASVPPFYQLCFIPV

[31] = Oral bioavailability in dog at 0.1 mg/kg; format: ADME, organism-based, Canis lupus familiaris; conditions: in vivo
[32] = AUC in dog at 0.1 mg/kg, po; format: ADME, organism-based, Canis lupus familiaris; design: dose 0.1 mg/kg; conditions: in vivo
[33] = Volume of distribution at steady state in cynomolgus monkey at 0.5 mg/kg, po or 0.5 mg/kg, iv; format: ADME, organism-based, Macaca fascicularis; conditions: in vivo, read-out: Vdss
[34] = Permeability of compound at pH 5.5 by PAMPA; format: ADME; conditions: read-out: permeability
[35] = Plasma concentration in Lewis rat at 1 mg/kg, po measured at 24 hrs; format: ADME, organism-based; conditions: Lewis, plasma
In short: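 Lewis rats received a single oral 1.0 mg/kg dose as solution or suspension in PEG300. Blood was drawn retro-orbitally under isoflurane at 4 h and 24 h, within the blood lymphocyte reduction study. n = 3−4 per group, group mean reported.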

Chain of Voltage-gated inwardly rectifying potassium channel KCNH2 (Q12809 whole entry): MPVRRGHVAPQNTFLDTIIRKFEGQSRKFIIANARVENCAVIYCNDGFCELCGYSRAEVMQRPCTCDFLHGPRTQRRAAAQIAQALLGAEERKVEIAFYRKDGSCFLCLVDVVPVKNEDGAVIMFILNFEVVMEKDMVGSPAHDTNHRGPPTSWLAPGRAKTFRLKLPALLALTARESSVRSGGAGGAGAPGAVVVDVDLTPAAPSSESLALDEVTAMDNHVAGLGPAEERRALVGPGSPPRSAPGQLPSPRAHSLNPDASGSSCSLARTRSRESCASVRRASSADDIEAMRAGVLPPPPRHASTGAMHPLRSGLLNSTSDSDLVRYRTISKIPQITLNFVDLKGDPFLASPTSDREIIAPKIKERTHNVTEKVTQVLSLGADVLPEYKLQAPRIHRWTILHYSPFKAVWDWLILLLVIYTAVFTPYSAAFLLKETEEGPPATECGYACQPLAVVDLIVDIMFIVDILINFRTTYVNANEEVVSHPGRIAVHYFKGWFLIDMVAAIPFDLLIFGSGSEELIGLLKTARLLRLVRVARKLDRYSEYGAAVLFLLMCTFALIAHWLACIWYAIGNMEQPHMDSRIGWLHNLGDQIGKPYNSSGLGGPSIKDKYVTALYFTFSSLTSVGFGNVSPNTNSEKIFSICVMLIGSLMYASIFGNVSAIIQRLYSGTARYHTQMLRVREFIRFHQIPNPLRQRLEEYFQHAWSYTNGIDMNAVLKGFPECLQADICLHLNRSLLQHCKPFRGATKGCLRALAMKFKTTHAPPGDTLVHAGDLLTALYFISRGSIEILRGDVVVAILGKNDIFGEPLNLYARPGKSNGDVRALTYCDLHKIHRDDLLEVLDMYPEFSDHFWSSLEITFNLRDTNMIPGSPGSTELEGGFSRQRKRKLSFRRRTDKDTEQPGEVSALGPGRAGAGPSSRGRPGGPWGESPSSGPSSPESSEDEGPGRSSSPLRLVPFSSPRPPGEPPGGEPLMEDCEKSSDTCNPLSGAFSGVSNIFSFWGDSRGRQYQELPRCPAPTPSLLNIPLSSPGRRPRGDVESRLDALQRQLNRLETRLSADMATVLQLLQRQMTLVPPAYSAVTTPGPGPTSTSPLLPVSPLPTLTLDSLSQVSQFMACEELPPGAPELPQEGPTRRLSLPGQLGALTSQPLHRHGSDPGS

O=C(O)C1CN(Cc2ccc3c(c2)CCc2c-3noc2-c2onc(-c3ccccc3)c2C(F)(F)F)C1
IC50 [1]: 2000 nM | Emax [2]: 93% | Cmax [3]: 3.6 µM | Activity [4]: inactive | Tmax [5]: 3 h | Cmax [6]: 0.41 µM | inhibition [7]: 12% | Activity [8]: Active | bioavailability [9]: 80% | half-life [10]: > 2 h | half-life [11]: 23.1 h | EC50 [12]: 4400 nM | Vd [13]: 4.8 L/kg | EC50 [14]: 0.31 nM | half-life [15]: > 2 h | Cmax [16]: 0.09 µM | IC50 [17]: 0.38 nM | F [18]: 80% | Vd [19]: 2.5 L/kg | bioavailability [20]: 43% | Emax [21]: 95% | Vd [22]: 2.2 L/kg | EC50 [23]: 2.5 nM | Activity [24]: 83% | Activity [25]: 80% | Tmax [26]: 8 h | clearance [27]: 0.144 L/h/kg | fraction unbound [28]: 0.004 | AUC [29]: 30300 nM·h | IC50 [30]: > 40000 nM | bioavailability [31]: 95% | AUC [32]: 2300 nM·h | Vd [33]: 3.6 L/kg | Papp [34]: 260 nm/s | concentration at 24 h [35]: 0.013 µM
